# Active and inactive are the calls of the source. The calls are words filed in the database; no cut-off is given here.
# Experiments:
# Calf thymus DNA [1] = test: Binding affinity to calf thymus DNA in BPE buffer assessed as change in melting temperature at drug/DNA base pair ratio 1; type: nucleic-acid assay; settings: Bos taurus
# Procedure, shortened: (§1)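 Melting curves are read at 260 nm in BPE buffer, pH 7.1 (6 mM Na2HPO4, 2 mM NaH2PO4, 1 mM EDTA), in Peltier-heated 10 mm quartz cuvettes. Temperature rises from 20 to 100 °C at 1 °C/min and is monitored with a platinum probe. Tm is taken as the midpoint of the hyperchromic transition.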
# Nucleic Acid [2] = test: Binding affinity to poly(dA-dT)2 in BPE buffer assessed as change in melting temperature at drug/DNA base pair ratio 1; type: nucleic-acid assay; procedure, shortened: as §1
# Nucleic Acid [3] = test: Binding affinity to DNA assessed as inhibition of cleavage of DNA substrate up to 100 uM by Dnase1 footprinting assay; type: nucleic-acid assay
# Procedure, shortened: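 DNase I is then added to a final concentration of about 0.01 unit/mL. Digestion runs 3 min and is stopped by freeze-drying. Protected sites are localized on the gel.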
# [4] = biological target: T1, DNA topoisomerase 1 (Homo sapiens) (UniProt P11387); test: Inhibition of human recombinant topoisomerase 1-mediated supercoiled pUC19 DNA relaxation up to 100 uM […] by agarose gel electrophoresis analysis; settings: in the assay text read “45 mins” for “2 hrs”
# T1 sequence (whole entry): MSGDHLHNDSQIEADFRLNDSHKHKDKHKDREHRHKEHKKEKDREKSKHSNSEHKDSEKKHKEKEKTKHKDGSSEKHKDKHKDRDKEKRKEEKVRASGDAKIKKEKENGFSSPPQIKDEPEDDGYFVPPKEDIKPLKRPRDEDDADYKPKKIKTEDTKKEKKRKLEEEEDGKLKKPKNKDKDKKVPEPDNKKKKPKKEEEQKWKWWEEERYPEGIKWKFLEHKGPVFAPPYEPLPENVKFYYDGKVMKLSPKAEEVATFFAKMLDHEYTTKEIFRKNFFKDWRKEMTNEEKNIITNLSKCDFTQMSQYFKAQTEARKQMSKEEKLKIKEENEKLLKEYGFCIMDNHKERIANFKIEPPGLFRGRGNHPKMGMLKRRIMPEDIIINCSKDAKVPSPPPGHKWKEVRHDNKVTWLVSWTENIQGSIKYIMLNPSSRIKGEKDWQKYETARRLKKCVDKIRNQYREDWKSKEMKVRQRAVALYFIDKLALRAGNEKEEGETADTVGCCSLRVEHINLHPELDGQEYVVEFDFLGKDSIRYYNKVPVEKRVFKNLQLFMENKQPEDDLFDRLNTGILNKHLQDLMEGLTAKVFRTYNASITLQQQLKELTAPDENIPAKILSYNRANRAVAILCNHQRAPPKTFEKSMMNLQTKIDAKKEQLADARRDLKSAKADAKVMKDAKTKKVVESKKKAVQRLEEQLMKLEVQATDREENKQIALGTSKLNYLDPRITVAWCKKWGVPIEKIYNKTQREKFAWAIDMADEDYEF
# Procedure, shortened: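 Supercoiled pUC19 (130 ng) is incubated with 4 units of recombinant human topoisomerase I for 45 min at 37 °C. The relaxation buffer is 50 mM Tris pH 7.8, 50 mM KCl, 10 mM MgCl2, 1 mM DTT and 1 mM EDTA, with graded drug. Reactions are stopped with 0.25% SDS and 250 μg/mL proteinase K. Samples are run on 1% agarose for 2 h at 120 V and stained with ethidium bromide.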
# HT-29 = test: Antiproliferative activity against human HT-29 cells after 72 hrs by MTS assay; type: functional, cell-based; settings: HT-29, 72 h
# Calf thymus DNA [5] = test: Binding affinity to calf thymus DNA in BPE buffer at drug/DNA base pair ratio up to 10 by UV spectroscopic analysis; type: nucleic-acid assay; settings: Bos taurus
# Procedure, shortened: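 Absorption spectra are recorded in BPE buffer, pH 7.1, at a constant drug concentration of 20 μM. Aliquots of concentrated calf thymus DNA are added to cover a range of DNA-phosphate/drug ratios.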
# Calf thymus DNA [6] = test: Binding affinity to calf thymus DNA at drug/DNA base pair ratio up to 4 by circular dichroism analysis; type: nucleic-acid assay; settings: Bos taurus
# Procedure, shortened: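 CD spectra are recorded in 1 mM sodium cacodylate buffer, pH 7.0, in 10 mm quartz cuvettes, averaging four scans. A 50 μM drug solution is diluted stepwise with 5 mM DNA. Alternatively, the drug–DNA complex at high P/D is diluted with pure ligand solution to reach the desired drug/DNA ratio.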
# PC-3 = test: Antiproliferative activity against human PC3 cells after 72 hrs by MTS assay; type: functional, cell-based; settings: PC-3, 72 h
# MCF7 = test: Antiproliferative activity against human MCF7 cells after 72 hrs by MTS assay; type: functional, cell-based; settings: MCF7, 72 h
SMILES,ΔTm (Calf thymus DNA [1]),ΔTm (Nucleic Acid [2]),further results
COc1cc2ncnc(Nc3cccc(C)c3)c2cc1OC,0.3 °C,0.3 °C,
COc1cc2ncnc(Oc3ccc(Br)cc3F)c2cc1OC,0.8 °C,0.5 °C,
COc1cc2ncnc(N(CCN3CCCCC3)c3ccc(C)c(Br)c3)c2cc1OC,13.5 °C,27.7 °C,Activity (Nucleic Acid [3]): Active
COc1cc2ncnc(Nc3cccc(Br)c3)c2cc1OC,0.2 °C,0.4 °C,inhibition [4]: inactive; IC50 (HT-29): 10.1 µM; Activity (Calf thymus DNA [5]): Active; Activity (Calf thymus DNA [6]): Active; IC50 (PC-3): > 10 µM; IC50 (MCF7): 4.7 µM
CCN(c1ccc(C)c(Br)c1)c1ncnc2cc(OC)c(OC)cc12,8.8 °C,13.4 °C,
COc1cc2ncnc(N(C)c3cccc(NC(=O)NC4CCCCC4)c3)c2cc1OC,5.7 °C,9.7 °C,
COc1cc2ncnc(Nc3cccc(F)c3)c2cc1OC,0.2 °C,0.4 °C,
COc1cc2ncnc(N(C)c3ccc(C(F)(F)F)cc3)c2cc1OC,6.5 °C,9.1 °C,
COc1cc2ncnc(N(CCN(C)C)c3ccc(C)c(Br)c3)c2cc1OC,9.9 °C,20 °C,
CCCCNC(=O)Nc1ccc(N(C)c2ncnc3cc(OC)c(OC)cc23)cc1,0.3 °C,0.4 °C,
COc1cc2ncnc(Nc3ccc(C)c(Br)c3)c2cc1OC,0.2 °C,0.4 °C,
COc1ccc(NC(=O)Nc2cccc(N(C)c3ncnc4cc(OC)c(OC)cc34)c2)cc1,6.8 °C,11 °C,
COc1cc2ncnc(Nc3ccc(Br)cc3F)c2cc1OC,0.1 °C,0.3 °C,
CCNC(=O)Nc1cccc(N(C)c2ncnc3cc(OC)c(OC)cc23)c1,5.2 °C,7.9 °C,
COc1cc2ncnc(N(C)c3cccc(Cl)c3)c2cc1OC,7.7 °C,12.4 °C,
COc1cc2ncnc(Nc3cccc(C(F)(F)F)c3)c2cc1OC,0.2 °C,0.5 °C,
COc1cc2ncnc(Nc3ccc(Br)cc3)c2cc1OC,3.9 °C,0.2 °C,
COc1cc2ncnc(Nc3ccc(C)c(C(F)(F)F)c3)c2cc1OC,0.4 °C,0.5 °C,
COc1cc2ncnc(N(C)c3cccc(C)c3)c2cc1OC,7.1 °C,9.7 °C,
COc1cc2ncnc(N(C)c3cccc(Br)c3)c2cc1OC,8.1 °C,12.2 °C,inhibition [4]: inactive
COc1ccc(NC(=O)Nc2ccc(Oc3ncnc4cc(OC)c(OC)cc34)cc2)cc1,0.3 °C,0.5 °C,
COc1cc2ncnc(N(C)c3ccc(C)c(Cl)c3)c2cc1OC,8.9 °C,13.7 °C,
COc1cc2ncnc(N(C)c3ccc(Br)cc3F)c2cc1OC,1.4 °C,3.3 °C,
COc1cc2ncnc(N(Cc3ccccc3)c3ccc(C)c(Br)c3)c2cc1OC,6.5 °C,9.6 °C,
COc1cc2ncnc(N(C)c3cc(Br)ccc3Br)c2cc1OC,1.6 °C,3.3 °C,
Fc1ccc(Nc2ncnc3cc4c(cc23)OCO4)cc1Cl,0.3 °C,0.4 °C,

SMILES,ΔTm (Calf thymus DNA [1]),ΔTm (Nucleic Acid [2]),further results
CCCN(c1ccc(C)c(Br)c1)c1ncnc2cc(OC)c(OC)cc12,7 °C,12.6 °C,
CN(c1ccc(F)c(Cl)c1)c1ncnc2cc3c(cc12)OCO3,2.8 °C,4.6 °C,
COc1cc2ncnc(N(C)c3cccc(C(F)(F)F)c3)c2cc1OC,5.8 °C,9.5 °C,
COc1cc2ncnc(Nc3ccc(C)c(Cl)c3)c2cc1OC,0.3 °C,0.4 °C,
COc1cc2ncnc(N(C)c3ccc(F)c(Cl)c3)c2cc1OC,6.1 °C,10.5 °C,
COc1cc2ncnc(Nc3ccc(F)c(Cl)c3)c2cc1OC,0.2 °C,0.4 °C,
COc1cc2ncnc(N(C)c3cccc(F)c3)c2cc1OC,7.3 °C,9.8 °C,
COc1cc2ncnc(Nc3ccc(C(F)(F)F)cc3)c2cc1OC,0.1 °C,0.5 °C,
COc1cc2ncnc(Oc3cccc(Br)c3)c2cc1OC,0.7 °C,0.7 °C,
COc1cc2ncnc(N(C)c3cccc(NC(=O)Nc4ccccc4)c3)c2cc1OC,6 °C,9.9 °C,
CN(c1ccc(Br)cc1F)c1ncnc2cc3c(cc12)OCO3,3.6 °C,4.2 °C,
COc1cc2ncnc(N(c3ccc(C)c(Br)c3)C(C)C)c2cc1OC,5.8 °C,12.4 °C,
COc1cc2ncnc(N(C)c3cccc(NC(=O)Nc4ccc(F)c(Cl)c4)c3)c2cc1OC,7.7 °C,10.5 °C,
Fc1cc(Br)ccc1Nc1ncnc2cc3c(cc12)OCO3,0.3 °C,0.5 °C,
COc1cc2ncnc(Oc3cccc(NC(=O)Nc4ccccc4)c3)c2cc1OC,0.4 °C,0.5 °C,
COc1cc2ncnc(Nc3cccc(Cl)c3)c2cc1OC,1.8 °C,0.3 °C,
COc1cc2ncnc(N(C)c3ccc(C)c(C(F)(F)F)c3)c2cc1OC,7.8 °C,11 °C,
COc1cc2ncnc(Oc3ccc(F)c(Cl)c3)c2cc1OC,1.2 °C,0.5 °C,
COc1cc2ncnc(Oc3ccc(NC(=O)Nc4ccccc4)cc3)c2cc1OC,0.4 °C,0.5 °C,
COc1cc2ncnc(N(C)c3ccc(Br)cc3)c2cc1OC,6 °C,10.8 °C,
COc1ccc(NC(=O)Nc2cccc(Oc3ncnc4cc(OC)c(OC)cc34)c2)cc1,0.2 °C,0.3 °C,
COc1cc2ncnc(Nc3cc(Br)ccc3Br)c2cc1OC,0.4 °C,0.5 °C,
COc1cc2ncnc(N(C)c3ccc(NC(=O)Nc4ccccc4)cc3)c2cc1OC,0.4 °C,0.6 °C,
COc1cc2ncnc(N(C)c3ccc(C)c(F)c3)c2cc1OC,7.3 °C,11.3 °C,
COc1cc2ncnc(Nc3ccc(C)c(F)c3)c2cc1OC,0.2 °C,0.5 °C,
CCCCNC(=O)Nc1cccc(N(C)c2ncnc3cc(OC)c(OC)cc23)c1,5.7 °C,8.1 °C,

# — ChEMBL document CHEMBL1275400, “Design, synthesis, and DNA-binding of N-alkyl(anilino)quinazoline derivatives” (J Med Chem, 2010)
